Screens deposited in PubChem BioAssay by several laboratories.
aDG glyco act – activators of alpha-DG glycosylation, primary screen, uHTS, Pro5-aDG cells, AlphaScreen; AID 624168, 2012; alpha-DG glycosylation AlphaScreen (IIH6); 0% Pro5, 100% B10-LARGE cell signal; activation, % at 10 µM; actives 0.22% (n = 360,000);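 active means activation of at least 8% versus controls, or a plate z-score of at least 8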;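 further: Pro5 are CHO cells carrying HIG-tagged alpha-DG that lacks glycosylation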
UPR CHOP act – activators of apoptotic CHOP UPR arm, primary screen, cell-based, CHO-CHOP luciferase reporter, luminescence, uHTS; UPR activation; percent of tunicamycin response over DMSO baseline; activation, % at 10 µM; actives 0.34% (n = 330,000);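 active means at 10 µM dose, activation of 40% or more, normalized to positive control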;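 further: 100% = tunicamycin at 10 µg/mL and 0% = DMSO alone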
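System: CHO-CHOP luciferase reporter cell line; amount: 500 cells/well; buffer or medium: F12 medium containing 10% fetal bovine serum; incubation: 6 h compound exposure at 37 °C after overnight seeding; measured by: luciferase luminescence after 10 min with Steady-Glo reagent; evaluation: % reporter activation, DMSO baseline versus tunicamycin full activation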
UPR XBP1 act – activators of adaptive XBP1 UPR arm, primary screen, cell-based, CHO-XBP1 luciferase reporter, luminescence, uHTS; IRE1-XBP1 UPR activation; percent of tunicamycin response, DMSO as zero; activation, % at 20 µM; actives 0.33% (n = 330,000); AID 463104, 2010;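 active means versus positive control, 20 µM dose yields 30% or more activation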;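 further: 100% = tunicamycin at 10 µg/mL and 0% = DMSO only wells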
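incubation = overnight seeding at 37 °C, 6 h compound treatment at 37 °C | assay system = CHO-XBP1 cells stably carrying IRE1-XBP1-driven luciferase reporter | input = 1000 cells per well | detection = luciferase luminescence | dosing = single point, 20 µM final compound, 1% DMSO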
MPTP inh – mitochondrial permeability transition pore inhibitors, primary screen, biochemical, isolated mouse mitochondria, absorbance. Ca2+ swelling absorbance, 30 min. inhibition, % at 10 µM. actives 1.4% (n = 360,000);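 active means inhibition of 50% or more, scaled per plate between neutral and stimulator controls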;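 further: 0% = DMSO wells given calcium and 100% = 1 mM EGTA wells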
CHOP inhibitor – inhibitors of CHOP promoter induction, primary screen, cell-based, unfolded protein response, luciferase reporter; actives 3.8% (n = 220,000); CHO-K1 CHOP-promoter luciferase, tunicamycin-induced, 15-18 h; inhibition, % at 10 µM;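 active means compounds that reduced the stress-induced luciferase reporter signal by more than about 70% of percent inhibition, limit read from the data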;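 further: 0% = tunicamycin plus vehicle and 100% = wells without tunicamycin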
GRIN3A LBD mod – binders of NR3A ligand-binding domain, primary screen, biophysical, differential scanning fluorimetry, uHTS; Glutamate receptor ionotropic, NMDA 3A (GRIN3A) ligand-binding domain; NR3A LBD differential scanning fluorimetry, Tm shift; 0% = protein alone, 100% = glycine-bound protein; Tm shift relative to glycine control, % at 25 µM; actives 2.5% (n = 340,000); AID 1259313, 2017;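 active means melting temperature shift of at least 10% of the positive control shift, at one fixed dose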
* = called active by the depositor; nt = no result shown. In the library only some 5.6% were active in any assay of this set; here they are far more common.

SMILES	aDG glyco act	UPR CHOP act	UPR XBP1 act	MPTP inh	CHOP inhibitor	GRIN3A LBD mod
CN(C)c1ccc(/C=N/NC(=O)c2nnn(-c3nonc3N)c2CN(C)c2ccccc2)cc1	-0.1	0.2	0.1	1.2	nt	14.8*
O=C(C(=NNc1ccccc1)c1ccccc1)c1ccccc1	-0.4	nt	nt	0.5	nt	-15.8
Cc1cc(=O)n2nc(N3CCC(C(=O)NCC(C)c4ccccc4)CC3)sc2n1 (centres undefined)	2.3	1.0	-1.8	0.5	nt	10.5*
O=C(CN1C(=O)C2C3C=CC(C3)C2C1=O)OCC(=O)c1ccc(Cl)c([N+](=O)[O-])c1 (centres undefined)	0.1	2.2	0.2	0.4	nt	-2.3
CCOc1ccccc1NC(=O)NCCCCc1ccccc1	0.3	0.4	-1.9	0.0	nt	6.7
CC(=O)c1c(N2CCN(C)CC2)nc(=S)n(Cc2ccccc2)c1C	-0.1	0.5	-3.0	-2.9	24.9	10.2*
O=C(ONC1=NCCCCC1)c1cccc([N+](=O)[O-])c1	0.2	1.3	3.5	0.1	11.0	-4.0
O=C(CSc1n[nH]c(-c2ccco2)n1)Nc1ccc(Br)cc1	0.0	-2.7	-2.7	-0.7	nt	13.5*
O=C(O)Cc1sc(N/N=C\c2ccncc2)nc1-c1ccccc1	0.3	0.1	-1.5	3.5	-8.8	-3.0
NNc1nc2c(Cl)c(Cl)ccc2s1	0.0	3.7	-1.1	0.9	23.1	11.1*
CCCCNC(=O)c1onc(CS(=O)(=O)c2ccccn2)c1C(=O)NCCCC	-0.4	0.8	-2.4	-0.1	nt	1.8
COc1ccc(OC)c(C(=O)NC(CC(N)=O)c2ccc(N3CCC(Cc4ccccc4)CC3)c([N+](=O)[O-])c2)c1 (centres undefined)	0.3	-0.9	-0.7	-0.5	nt	-8.4
CCOc1ccc(N(C(=O)c2snc(C(N)=O)c2N)C(C(=O)NC2CCCC2)c2ccncc2)cc1 (centres undefined)	0.1	-1.7	0.9	-1.1	nt	-0.1
Cc1cccc(-c2n[nH]c([N+](=O)[O-])n2)c1	-0.2	1.8	-1.7	0.7	2.9	-1.2
O=C1C=C(c2cc(C(F)(F)F)cc(C(F)(F)F)c2)C[C@@H](c2ccc(Cl)cc2)C1	0.2	-0.1	3.0	7.6	nt	12.9*
Clc1ccc(Cn2ncc3c(NCc4ccccc4)ncnc32)c(Cl)c1	nt	0.0	3.0	nt	81.0*	nt
COc1ccccc1NS(=O)(=O)c1ccc(C(=O)NCCCN2CCCC2=O)cc1	-0.1	-1.4	-0.6	-1.3	nt	0.2
S=C1SCN(Cc2ccccc2)CN1Cc1ccccc1	0.6	1.6	-3.6	17.7	nt	-1.2
O=C1NN(c2ccc(Br)cc2)C(=O)/C1=C\c1ccc(O)cc1O	0.0	-1.2	-5.8	0.7	nt	27.6*
O=C1NC(Cc2ccccc2)c2nc3ccc(Cl)cc3c(=O)n2-c2ccccc21 (centres undefined)	nt	-1.1	1.8	nt	nt	nt
Cc1ccc(SC(C)c2nc(-c3ccccc3)no2)cc1 (centres undefined)	-0.2	0.8	-1.2	5.6	72.4*	0.4
COc1cccc(/C=N/NC(=O)c2cc3cc([N+](=O)[O-])ccc3s2)c1O	0.3	nt	nt	7.9	99.7*	12.3*
O=C1CC(N(Cc2cccs2)C(=O)Nc2ccccc2)C(=O)N1c1ccc(Cl)cc1 (centres undefined)	0.2	0.6	-3.7	0.2	33.3	14.0*
Cc1c(CC(=O)N2CCC(C(=O)O)CC2)c(=O)oc2cc3c(cc12)CCC1(CCCCC1)O3	-0.2	-0.4	-0.8	-1.5	nt	-2.4
Cc1ccc(Nc2nc(N)nc(-c3oc4ccccc4c3C)n2)cc1	0.7	7.0	22.9	6.5	-73.0	2.6
SMILES	aDG glyco act	UPR CHOP act	UPR XBP1 act	MPTP inh	CHOP inhibitor	GRIN3A LBD mod
COc1ccc(-c2csc3ncnc(N4CCN(S(=O)(=O)c5ccc(Cl)s5)CC4)c23)cc1	-0.1	0.1	-1.9	1.4	nt	11.5*
CCOc1ccc(S(=O)(=O)N2CCN(Cc3ccc4c(c3)OCO4)CC2)cc1OCC	0.0	0.1	-3.9	3.7	nt	-1.6
O=C(N/N=C/c1cccnc1)c1ccc(NC(=O)c2cccc(Cl)c2)cc1	0.0	2.0	0.4	1.9	nt	12.3*
COc1ccc(-c2noc(Cc3ccc(Cl)cc3)n2)cc1OC	-0.1	0.5	2.6	0.9	85.8*	-3.9
CCn1ccc(C(=O)NCc2ccc3c(c2)OCO3)n1	-0.2	2.6	-1.2	-0.3	nt	2.0
COC(=O)Cc1[nH]n(-c2nc3ccccc3s2)c(=O)c1C(C)=Nc1ccc(C)cc1	-0.2	-9.8	-12.9	-1.4	107.2*	1.2
O=C(N/N=C/c1c[nH]c2ccccc12)c1cccc(Cl)c1	0.0	5.6	-1.2	1.1	nt	37.0*
N#Cc1cccc(NC(=O)CN2CCN(Cc3ccccc3)CC2)c1	0.1	1.5	-2.0	-4.0	nt	2.0
CCCN1CCc2c(sc(NC(=O)c3ccc(S(=O)(=O)N4CCN(C(=O)OCC)CC4)cc3)c2C(N)=O)C1	12.4*	1.1	1.4	0.1	nt	-2.6
CCOc1ccc2nc(NC(=O)Nc3cccs3)sc2c1	-0.1	5.2	4.3	-1.2	-18.3	26.1*
CC(Nc1ccc(Br)cn1)c1cc(Cl)ccc1O (centres undefined)	-0.3	nt	nt	5.4	77.0*	0.0
Cc1ccccc1N/N=C/c1ccc(C#N)cc1	0.1	4.2	0.6	11.5	14.9	17.6*
COc1ccccc1NCC(=O)N/N=C/c1c(O)ccc2ccccc12	0.4	-0.3	-4.2	1.1	nt	16.0*
c1ccc(CN2CCN(c3ncnc4c3[nH]c3ccccc34)CC2)cc1	6.8	-0.9	-1.8	15.0	87.0*	-6.0
O=C(Nc1ccccc1C(=O)N1CCOCC1)c1ccc(Br)cc1	-0.2	-0.9	-2.7	-0.6	nt	-3.3
O=C(Nc1cccc([N+](=O)[O-])c1)c1ccc2ccccc2c1O	0.5	6.2	-1.0	17.4	57.6	25.6*
CC1(C)CC(C(CC(=O)O)c2ccccc2)CCO1 (centres undefined)	0.1	0.9	-4.4	0.4	19.4	-0.6
